Jurkat NFkB inh = lowers PMA/ionomycin-induced NF-kB signal in Jurkat cells; 330,000 tested, 0.53% active; PMA/ionomycin-induced NF-kB luciferase reporter, luminescence; inhibition, % at 4 µM; in the data active means inhibition above about 50%
697 NFkB inh = inhibitors of the PMA/ionomycin-induced NF-kB reporter in 697 B cells; 697 B-cell NF-kB luciferase reporter, 16 h; inhibition, % at 4 µM; 330,000 tested, 0.33% active; AID 435022; in the data active means inhibition above about 35%
XBP1 UPR activ = activators of adaptive arm of unfolded protein response (XBP1) | CHO-XBP1 luciferase reporter, IRE1-XBP1 UPR activation, luminescence; percent of tunicamycin response, DMSO as zero | activation, % at 20 µM | 330,000 tested, 0.33% active;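 active means versus positive control, 20 µM dose yields 30% or more activation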;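 further: 100% = tunicamycin at 10 µg/mL and 0% = DMSO only wells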
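Assay system: IRE1-XBP1 luciferase reporter CHO line. Input: 1000 cells/well. Buffer or medium: F12 with 10% serum. Doses: 20 µM, 1% DMSO. Times: overnight seeding at 37 °C, 6 h compound treatment at 37 °C. Technique: Steady-Glo luciferase glow luminescence, 10 min after reagent addition.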
CHOP inhibitor = inhibitors of CHOP induction in ER stress response; AID 2732; 220,000 tested, 3.8% active; inhibition, % at 10 µM; CHO-K1 CHOP-promoter luciferase, tunicamycin-induced, 15-18 h;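 active means compounds that reduced the stress-induced luciferase reporter signal by more than about 70% of percent inhibition, limit read from the data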;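 further: 0% = tunicamycin plus vehicle and 100% = wells without tunicamycin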
UPR CHOP act = apoptotic UPR (CHOP) activation. CHO-CHOP luciferase reporter, luminescence; percent of tunicamycin response over DMSO baseline. activation, % at 10 µM. 330,000 tested, 0.34% active. AID 449763;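 active means at 10 µM dose, activation of 40% or more, normalized to positive control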;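 further: 100% = tunicamycin at 10 µg/mL and 0% = DMSO alone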
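Dosing – one dose, 10 µM in 0.5% DMSO · System – CHO-CHOP cells, stable luciferase reporter of PERK-eIF2a-CHOP signalling · Input – 500 cells/well · Control set – tunicamycin 10 µg/mL final as positive, DMSO-only wells as negative · Timing – 6 h compound treatment, 37 °C · Measure – % activation vs tunicamycin · Technique – luminescence read with Steady-Glo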
697 NFkB conf = lowers PMA/ionomycin-induced NF-kB signal in 697 B cells | shares compounds with 697 NFkB inh | 697 B-cell NF-kB luciferase, 16 h | inhibition, % at 4 µM | 2,000 tested, 35% active | AID 449746; in the data active means inhibition mostly above about 28%, no sharp cut-off; inactive means mostly below about 22%
Starred values were filed as active, the others as inactive; i = inactive; x = no result given. The entries come from a sample that favours hits as a whole.

SMILES | Jurkat NFkB inh | 697 NFkB inh | XBP1 UPR activ | CHOP inhibitor | UPR CHOP act | 697 NFkB conf
COc1cccc(NC(=O)c2ccccc2F)c1 | -103 | -111 | 3 | x | 3 | x
COC(=O)C(Cc1ccccc1)NC(=O)c1ccc(NS(=O)(=O)c2ccc3[nH]c(=O)[nH]c3c2)cc1 (centres undefined) | 6 | -17 | 1 | x | 1 | x
O=C(CC1CC2CCC1C2)N1CCN(S(=O)(=O)c2ccccc2F)CC1 (centres undefined) | -17 | -2 | -1 | x | -1 | x
COc1ccc(N(CC(=O)N2CCN(c3ccc(Cl)cc3)CC2)S(=O)(=O)c2c(C)n[nH]c2C)cc1 | 14 | 37* | -3 | 17 | 2 | 32*
CC1CCCCC1NC(=O)COC(=O)c1ccc2c(=O)n3c(nc2c1)CCC3 (centres undefined) | -5 | 11 | 0 | x | 2 | x
Cc1ccc(C(=O)CSc2nnc(COc3ccccc3)o2)cc1 | 6 | 54* | -4 | 4 | -1 | 40*
Cc1ccc(C(=O)CSc2nnc(COc3cc(C)cc(C)c3)o2)cc1 | 6 | 36* | 0 | 23 | -2 | 55*
COc1ccc(S(=O)(=O)CC(=O)c2cc3cc(Br)ccc3oc2=O)cc1 | -11 | -5 | -4 | x | -1 | x
COc1cccc(-c2nnn(CC(=O)N(CC(C)C)C3CCS(=O)(=O)C3)n2)c1 (centres undefined) | 29 | -10 | -1 | x | 1 | x
Cc1ccc(NC(=O)c2cc(-n3cnnc3)ccc2Cl)cc1 | 19 | -2 | -1 | 33 | -1 | x
COc1ccccc1S(=O)(=O)Cc1ccc(C(=O)NC2CC2)o1 | 4 | 9 | -4 | x | 0 | x
COc1ccc(C(=O)Nc2ccc(S(=O)(=O)N3CCCCC3)cc2)cc1OC | 3 | 7 | -1 | 56 | 0 | x
CC(=O)/C(C#N)=C1\NC(=O)C(Cc2cc(Cl)ccc2Cl)S1 (centres undefined) | -7 | i | -4 | 11 | 2 | i
COc1cc2c(cc1O)CCN(C(=O)CSc1nncn1C)[C@@H]2C | 6 | 10 | -1 | x | 3 | x
CCN1C(=O)c2cccc3c(S(=O)(=O)Nc4ccccc4)ccc1c23 | -2 | 52* | 0 | 10 | 1 | 43*
COC(=O)C(NC(=O)CCC(=O)N[C@@H](C(=O)OC)c1ccccc1)c1ccccc1 (some centres undefined) | -18 | -28 | 3 | x | -3 | x
CCN(CC)C(=O)[C@H]1C[C@H](CC(=O)NCc2ccc(OC)c(OC)c2)C(=O)N2CCc3c([nH]c4cc(-c5ccco5)ccc34)[C@]12C | x | 8 | 2 | x | 2 | x
CCOC(=O)c1ccc(N=c2scc(C)n2CC)cc1 | -102 | -114 | 2 | -5 | 3 | x
O=C(Oc1cccc(/C=N/Nc2nc(N3CCOCC3)nc(N3CCOCC3)n2)c1)c1ccco1 | -6 | 44* | 2 | -21 | -2 | 25*
O=[N+]([O-])c1ccc(Cc2cncc(O)c2)cc1 | -47 | -16 | 0 | x | -1 | x
CCn1cc(C(=O)O)c(=O)c2cnc(N3CCN(C(=S)NC(=O)c4ccc(Cl)cc4)CC3)nc21 | 18 | 38* | -2 | 1 | 0 | -1
Cc1ccc(N=C/C(C(=O)C(F)(F)F)=C(\O)c2cccs2)cc1 | -100 | -360 | 4 | -10 | 4 | -148
CC(=O)c1c(C)[nH]c(C(=O)N2CCc3ccccc3C2)c1C | 7 | 42* | 0 | 28 | -2 | 20
CCN(CC(=O)Nc1c(F)cccc1F)C(=O)c1cc([N+](=O)[O-])ccc1N1CCCCC1 | 5 | 35* | -6 | x | 1 | 44*
COC(=O)c1cn(NC(=O)C2CCC(C)CC2)c(=O)c2ccccc12 (centres undefined) | 3 | -8 | 2 | 28 | 0 | x
SMILES | Jurkat NFkB inh | 697 NFkB inh | XBP1 UPR activ | CHOP inhibitor | UPR CHOP act | 697 NFkB conf
CC(=O)Nc1ccc(OCCOc2ccc(/C=C3/C(=N)N4C=CSC4=NC3=O)cc2)cc1 | 11 | 4 | 0 | -12 | 0 | x
COc1ccc(/C=N/Nc2nc(N3CCCCC3)nc(N3CCCCC3)n2)cc1[N+](=O)[O-] | -6 | -8 | -3 | 22 | 0 | x
O=C(Cc1cccc2ccccc12)Nc1ccccc1Br | 2 | 14 | 0 | x | 0 | x
CCCN1C(=O)/C(=C/c2c(N3CCNC(=O)C3CC(=O)OCC)nc3c(C)cccn3c2=O)SC1=S (centres undefined) | 10 | 37* | -1 | -13 | 7 | 36*
C=CCn1c(Oc2cccc(C)c2)nc2c1c(=O)n(C)c(=O)n2C | -6 | -12 | 4 | 19 | 0 | x
CC1CCCN(S(=O)(=O)c2ccc(C(=O)Nc3nnc(-c4ccccn4)o3)cc2)C1 (centres undefined) | 8 | 20 | -1 | 5 | -3 | x
CC(NC(=O)c1cc([N+](=O)[O-])cc([N+](=O)[O-])c1)C1CC2CCC1C2 (centres undefined) | -5 | -8 | -6 | x | 1 | x
Cc1nn(C)c(C)c1/C=N/NC(=O)C(C)(C)Oc1ccc(Cl)cc1 | 6 | 7 | -2 | 7 | -1 | x
Cc1ccnc(NS(=O)(=O)c2cc([N+](=O)[O-])ccc2C)c1 | -6 | 36* | -4 | 0 | -2 | -4
CCCc1cc(C(=O)OC)c(NC(=O)CCCC(=O)O)s1 | 8 | 16 | 1 | 9 | -1 | x
CCN(CC)CCN1C(=O)/C(=C\c2ccc(Cl)c([N+](=O)[O-])c2)SC1=Nc1ccc(OC)cc1 | -72 | -70 | 4 | x | 24 | x
CCOc1ccc(NC(=O)COC(=O)c2ccc3c(c2)C(=O)N(CCc2ccccc2)C3=O)cc1 | 4 | -8 | 1 | 27 | 5 | x
Cc1ccc(C(=O)Nc2cccc(C(=O)NCc3ccccc3)c2)o1 | -3 | 36* | 0 | 29 | -1 | 1
COc1ccccc1Cn1c(=O)c2ccccc2n2c(Sc3ncnc4sccc34)nnc12 | 14 | 35* | 6 | -16 | 5 | 18
O=C1c2ccccc2C(=O)C1c1ccc2ccccc2n1 | -56 | -253 | -4 | 92* | -8 | -381
Cc1cc(C)c(S(=O)(=O)NCc2ccncc2)c(C)c1 | 46 | 58* | -4 | 40 | 1 | 41*
C#CCN(Cc1ccco1)C(=O)c1ccc(OC2CCN(Cc3ccccn3)CC2)cc1 | 16 | -16 | 1 | x | -1 | x
COc1ccc(-c2nc(-c3ccc(C(=O)O)cc3)no2)cc1 | -17 | -315 | -6 | x | -6 | -353
Fc1ccc(Oc2ccnc(Cl)n2)c(Cl)c1 | -18 | -4 | -2 | x | 0 | x
COc1cc(/C=N/Nc2nc(Nc3ccccc3)nc(N3CCOCC3)n2)ccc1OC(=O)c1ccco1 | -45 | 49* | 8 | -30 | 9 | 39*
CC1CCN(C(=O)c2[nH]cnc2C(=O)Nc2nccs2)CC1 | 10 | 11 | -2 | x | 2 | x
CC1=CC(C)(C)N2C(=O)C3(C(C#N)=C(N)OC4=C3C(=O)CCC4)c3c(C)c(C)cc1c32 (centres undefined) | -7 | 27 | 0 | 50 | 1 | x
CCN1C(=O)c2cccc3c(S(=O)(=O)NCC4CCCO4)ccc1c23 (centres undefined) | 1 | 37* | -3 | -1 | 0 | 59*
CC(C)c1nc2scc(-c3ccc(Cl)cc3)c2c(=O)n1N | -6 | 3 | 7 | 54 | 2 | x
Fc1ccc(C(c2nnnn2Cc2ccco2)N2CCN(C3CCCCC3)CC2)cc1 (centres undefined) | -2 | 36* | 0 | 7 | 2 | 0
